Assay results reported in ChEMBL document CHEMBL1159377, “Synthetic approach to exo-endo cross-conjugated cyclohexadienones and its application to the syntheses of dehydrobrachylaenolide, isodehydrochamaecynone, and trans-isodehydrochamaecynone” (J Nat Prod, 2003).

Columns and labels:
Coptotermes formosanus [1] = test: Insecticidal activity against Coptotermes formosanus assessed as mortality at 1000 ppm after 5 days by filter paper contact method relative to control; type: functional
Coptotermes formosanus [2] = test: Insecticidal activity against Coptotermes formosanus assessed as mortality at 1000 ppm after 2 days by filter paper contact method relative to control; type: functional
Coptotermes formosanus [3] = test: Insecticidal activity against Coptotermes formosanus assessed as mortality at 1000 ppm after 1 day by filter paper contact method relative to control; type: functional
Coptotermes formosanus [4] = test: Insecticidal activity against Coptotermes formosanus assessed as mortality at 100 ppm after 5 days by filter paper contact method relative to control; type: functional
Coptotermes formosanus [5] = test: Insecticidal activity against Coptotermes formosanus assessed as mortality at 100 ppm after 2 days by filter paper contact method relative to control; type: functional
Coptotermes formosanus [6] = test: Insecticidal activity against Coptotermes formosanus assessed as mortality at 100 ppm after 1 day by filter paper contact method relative to control; type: functional
Coptotermes formosanus [7] = test: Insecticidal activity against Coptotermes formosanus assessed as mortality at 100 ppm after 7 days by filter paper contact method relative to control; type: functional
Coptotermes formosanus [8] = test: Insecticidal activity against Coptotermes formosanus assessed as mortality at 1000 ppm after 7 days by filter paper contact method relative to control; type: functional
A549 [9] = test: Inhibition of IL-1-beta-induced ICAM1 protein expression in human A549 cells treated for 1 hr before IL1-beta challenge for 6 hrs; type: functional, cell-based
Procedure, shortened: (§1)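 A549 cells at 3 × 10⁴/well pretreated with compound 1 h, then IL-1β at 0.25 ng/mL final for 6 h. Cells fixed in 1% paraformaldehyde and blocked with 1% BSA overnight. Mouse anti-human ICAM-1 and peroxidase anti-mouse IgG each 60 min at 37 °C. o-Phenylenediamine/H₂O₂ substrate (citrate pH 5.3), 20 min dark, A415. Expression normalised between IL-1β-treated and unstimulated wells. Triplicate.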

A549 [10] = test: Cytotoxicity against human A549 cells after 24 hrs by MTT assay; type: cell-based; conditions: A549, 24 h
Procedure, shortened: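 A549 cells (RPMI 1640, 10% FCS, 50 µM 2-mercaptoethanol, antibiotics) incubated with test compound 24 h; MTT 500 µg/mL pulsed for final 4 h; formazan dissolved in 5% SDS overnight; absorbance 595 nm. Viability % = (sample − background)/(control − background) × 100. Triplicate cultures.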

A549 [11] = test: Inhibition of IL-1-beta-induced ICAM1 protein expression in human A549 cells at 1 uM treated for 1 hr before IL1-beta challenge for 6 hrs relative to control; type: functional; procedure, shortened: as §1
A549 [12] = test: Inhibition of IL-1-beta-induced ICAM1 protein expression in human A549 cells at 3.2 uM treated for 1 hr before IL1-beta challenge for 6 hrs relative to control; type: functional; procedure, shortened: as §1
A549 [13] = test: Inhibition of IL-1-beta-induced ICAM1 protein expression in human A549 cells at 10 uM treated for 1 hr before IL1-beta challenge for 6 hrs relative to control; type: functional; procedure, shortened: as §1
A549 [14] = test: Inhibition of IL-1-beta-induced ICAM1 protein expression in human A549 cells at 32 uM treated for 1 hr before IL1-beta challenge for 6 hrs relative to control; type: functional; procedure, shortened: as §1
A549 [15] = test: Inhibition of IL-1-beta-induced ICAM1 protein expression in human A549 cells at 100 uM treated for 1 hr before IL1-beta challenge for 6 hrs relative to control; type: functional; procedure, shortened: as §1
A549 [16] = test: Inhibition of IL-1-beta-induced ICAM1 protein expression in human A549 cells at 320 uM treated for 1 hr before IL1-beta challenge for 6 hrs relative to control; type: functional; procedure, shortened: as §1
A549 [17] = test: Inhibition of IL-1-beta-induced ICAM1 protein expression in human A549 cells at 1000 uM treated for 1 hr before IL1-beta challenge for 6 hrs relative to control; type: functional; procedure, shortened: as §1
[18] = Cytotoxicity against human A549 cells after 24 hrs at 1 uM by MTT assay relative to control; type: cell-based; conditions: read-out: T/C
Procedure, shortened: (§2)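 A549 lung carcinoma cells grown in RPMI 1640 with 10% fetal calf serum, 50 µM 2-mercaptoethanol and penicillin-streptomycin-neomycin. Cells incubated with or without compound for 24 h, with MTT (500 µg/mL) present for the last 4 h. Formazan solubilised overnight in 5% SDS, absorbance read at 595 nm. Viability (%) = (sample − background)/(control − background) × 100. Triplicate cultures, mean ± SD.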

[19] = Cytotoxicity against human A549 cells after 24 hrs at 3.2 uM by MTT assay relative to control; type: cell-based; conditions: read-out: T/C; procedure, shortened: as §2
[20] = Cytotoxicity against human A549 cells after 24 hrs at 10 uM by MTT assay relative to control; type: cell-based; conditions: read-out: T/C; procedure, shortened: as §2
[21] = Cytotoxicity against human A549 cells after 24 hrs at 32 uM by MTT assay relative to control; type: cell-based; conditions: read-out: T/C; procedure, shortened: as §2
[22] = Cytotoxicity against human A549 cells after 24 hrs at 100 uM by MTT assay relative to control; type: cell-based; conditions: read-out: T/C; procedure, shortened: as §2
[23] = Cytotoxicity against human A549 cells after 24 hrs at 320 uM by MTT assay relative to control; type: cell-based; conditions: read-out: T/C; procedure, shortened: as §2
[24] = Cytotoxicity against human A549 cells after 24 hrs at 1000 uM by MTT assay relative to control; type: cell-based; conditions: read-out: T/C; procedure, shortened: as §2

C#C[C@@H]1CC[C@@]2(C)CCC(=O)[C@@H](C)[C@@H]2C1
Activity (Coptotermes formosanus [1]): 100%
Activity (Coptotermes formosanus [2]): 93%
Activity (Coptotermes formosanus [3]): 0%
Activity (Coptotermes formosanus [4]): 0%
Activity (Coptotermes formosanus [5]): 0%
Activity (Coptotermes formosanus [6]): 0%

C#C[C@@H]1CC[C@@]2(C)C=CC(=O)[C@@H](C)[C@@H]2C1
Activity (Coptotermes formosanus [1]): 100%
Activity (Coptotermes formosanus [2]): 97%
Activity (Coptotermes formosanus [3]): 80%
Activity (Coptotermes formosanus [7]): 100%
Activity (Coptotermes formosanus [4]): 43%
Activity (Coptotermes formosanus [5]): 0%
Activity (Coptotermes formosanus [6]): 0%
Activity (Coptotermes formosanus [8]): 100%

C#C[C@@H]1CC[C@@]2(C)C=CC(=O)C(=C)[C@@H]2C1
Activity (Coptotermes formosanus [1]): 100%
Activity (Coptotermes formosanus [2]): 93%
Activity (Coptotermes formosanus [3]): 33%
Activity (Coptotermes formosanus [4]): 17%
Activity (Coptotermes formosanus [5]): 3%
Activity (Coptotermes formosanus [6]): 0%

C[C@@H]1C(=O)O[C@@H]2[C@H]1CC[C@@]1(C)CCC(=O)[C@@H](C)[C@H]21
IC50 (A549 [9]): > 1000 µM

C=C1C(=O)O[C@H]2[C@H]3[C@H](C)C(=O)CC[C@]3(C)CC[C@@H]12
IC50 (A549 [9]): 17 µM

C#C[C@@H]1CC[C@@]2(C)C=CC(=O)[C@@H](C)[C@H]2C1 [CHAMAECYNONE]
Activity (Coptotermes formosanus [1]): 100%
Activity (Coptotermes formosanus [2]): 97%
Activity (Coptotermes formosanus [3]): 27%
Activity (Coptotermes formosanus [7]): 87%
Activity (Coptotermes formosanus [4]): 27%
Activity (Coptotermes formosanus [5]): 0%
Activity (Coptotermes formosanus [6]): 0%
Activity (Coptotermes formosanus [8]): 100%

C=C1C(=O)C=C[C@]2(C)CC[C@H]3C(=C)C(=O)O[C@H]3[C@@H]12 [DEHYDROBRACHYLAENOLIDE]
IC50 (A549 [10]): 55 µM
Activity (A549 [9]): Dose-dependent effect
IC50 (A549 [9]): 3 µM
T/C (A549 [11]): 75.5%
T/C (A549 [12]): 44.4%
T/C (A549 [13]): 1.1%
T/C (A549 [14]): 0.1%
T/C (A549 [15]): -0.3%
T/C (A549 [16]): -1.4%
T/C (A549 [17]): -3.3%
viability at 24 h, 1 µM [18]: 100%
viability at 24 h, 3.2 µM [19]: 90.8%
viability at 24 h, 10 µM [20]: 93.8%
viability at 24 h, 32 µM [21]: 68.8%
viability at 24 h, 100 µM [22]: 29.3%
viability at 24 h, 320 µM [23]: 28.6%
viability at 24 h, 1000 µM [24]: 11.8%

C#C[C@@H]1CC[C@@]2(C)C=CC(=O)C(C)=C2C1 [DEHYDROCHAMAECYNONE]
Activity (Coptotermes formosanus [1]): 100%
Activity (Coptotermes formosanus [2]): 90%
Activity (Coptotermes formosanus [3]): 13%
Activity (Coptotermes formosanus [4]): 7%
Activity (Coptotermes formosanus [5]): 0%
Activity (Coptotermes formosanus [6]): 0%

C=C1C(=O)O[C@H]2[C@H]3[C@H](C)C(=O)C=C[C@]3(C)CC[C@@H]12 [TUBERIFERINE]
IC50 (A549 [9]): 7.4 µM
